Assay results from ChEMBL document CHEMBL1124992, “(Pyrimidinyloxy)acetic acids and pyrimidineacetic acids as a novel class of aldose reductase inhibitors” (J Med Chem, 1990).

Tests used:
[1] = target: Aldo-keto reductase family 1 member B1 (Bos taurus) (UniProt P16116); assay: In vitro inhibition of aldose reductase from the partially purified bovine lens at 10e-7 M concentration
Method in brief: (§1)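 Bovine lens aldose reductase, partially purified, assayed spectrophotometrically following Hayman and Kinoshita. Each compound was tested at three concentrations, routinely in duplicate.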

[2] = target: Aldo-keto reductase family 1 member B1 (Bos taurus) (UniProt P16116); assay: In vitro inhibition of aldose reductase from the partially purified bovine lens at 10e-5 M concentration; method in brief: as §1
Rattus norvegicus [3] = assay: In vivo inhibition of polyol accumulation in galactosemic rat diaphragm at dose 99 mg/kg administered perorally; assay type: functional; settings: route oral
Method in brief: (§2)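 Rats received a diet of 20% galactose for 4 days, with compound mixed into the diet. Galactitol was measured in trichloroacetic acid extracts of lens, sciatic nerve and diaphragm by a modified Kraml–Cosyns method. Values are % reduction versus galactosemic controls, compared by Dunnett's multiple comparison.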

Rattus norvegicus [4] = assay: In vivo inhibition of polyol accumulation in galactosemic rat nerve at dose 99 mg/kg administered perorally; assay type: functional; settings: route oral; method in brief: as §2
[5] = target: Aldo-keto reductase family 1 member B1 (Bos taurus) (UniProt P16116); assay: In vitro inhibition of aldose reductase from the partially purified bovine lens at 10e-6 M concentration; method in brief: as §1
Rattus norvegicus [6] = assay: In vivo inhibition of polyol accumulation in galactosemic rat lens at dose 93 mg/kg administered perorally; assay type: functional, Lens of camera-type eye; settings: route oral; method in brief: as §2
Rattus norvegicus [7] = assay: In vivo inhibition of polyol accumulation in galactosemic rat nerve at dose 93 mg/kg administered perorally; assay type: functional; settings: route oral; method in brief: as §2
Rattus norvegicus [8] = assay: In vivo inhibition of polyol accumulation in galactosemic rat nerve at dose 78 mg/kg administered perorally; assay type: functional; settings: route oral; method in brief: as §2
Rattus norvegicus [9] = assay: In vivo inhibition of polyol accumulation in galactosemic rat diaphragm at dose 82 mg/kg administered perorally; assay type: functional; settings: route oral; method in brief: as §2
Rattus norvegicus [10] = assay: In vivo inhibition of polyol accumulation in galactosemic rat nerve at dose 82 mg/kg administered perorally; assay type: functional; settings: route oral; method in brief: as §2
Rattus norvegicus [11] = assay: In vivo inhibition of polyol accumulation in galactosemic rat diaphragm at dose 102 mg/kg administered perorally; assay type: functional; settings: route oral; method in brief: as §2
Rattus norvegicus [12] = assay: In vivo inhibition of polyol accumulation in galactosemic rat nerve at dose 151 mg/kg administered perorally; assay type: functional; settings: route oral; method in brief: as §2
Rattus norvegicus [13] = assay: In vivo inhibition of polyol accumulation in galactosemic rat diaphragm at dose 105 mg/kg administered perorally; assay type: functional; settings: route oral; method in brief: as §2
Rattus norvegicus [14] = assay: In vivo inhibition of polyol accumulation in galactosemic rat nerve at dose 105 mg/kg administered perorally; assay type: functional; settings: route oral; method in brief: as §2
Rattus norvegicus [15] = assay: In vivo inhibition of polyol accumulation in galactosemic rat diaphragm at dose 90 mg/kg administered perorally; assay type: functional; settings: route oral; method in brief: as §2
Rattus norvegicus [16] = assay: In vivo inhibition of polyol accumulation in galactosemic rat nerve at dose 90 mg/kg administered perorally; assay type: functional; settings: route oral; method in brief: as §2
Rattus norvegicus [17] = assay: In vivo inhibition of polyol accumulation in galactosemic rat diaphragm at dose 135 mg/kg administered perorally; assay type: functional; settings: route oral; method in brief: as §2
Rattus norvegicus [18] = assay: In vivo inhibition of polyol accumulation in galactosemic rat diaphragm at dose 83 mg/kg administered perorally; assay type: functional; settings: route oral; method in brief: as §2
Rattus norvegicus [19] = assay: In vivo inhibition of polyol accumulation in galactosemic rat nerve at dose 83 mg/kg administered perorally; assay type: functional; settings: route oral; method in brief: as §2
Rattus norvegicus [20] = assay: In vivo inhibition of polyol accumulation in galactosemic rat diaphragm at dose 97 mg/kg administered perorally; assay type: functional; settings: route oral; method in brief: as §2
Rattus norvegicus [21] = assay: In vivo inhibition of polyol accumulation in galactosemic rat nerve at dose 97 mg/kg administered perorally; assay type: functional; settings: route oral; method in brief: as §2
Rattus norvegicus [22] = assay: In vivo inhibition of polyol accumulation in galactosemic rat nerve at dose 6 mg/kg administered perorally; assay type: functional; settings: route oral; method in brief: as §2
Rattus norvegicus [23] = assay: In vivo inhibition of polyol accumulation in galactosemic rats lens; assay type: functional; settings: Lens of camera-type eye, read-out: ID50 (the source's name)
Rattus norvegicus [24] = assay: In vivo inhibition of polyol accumulation in galactosemic rats nerve; assay type: functional; settings: read-out: ID50 (the source's name)
Rattus norvegicus [25] = assay: In vivo inhibition of polyol accumulation in galactosemic rats diaphragm; assay type: functional; settings: read-out: ID50 (the source's name)
Rattus norvegicus [26] = assay: In vivo inhibition of polyol accumulation in galactosemic rat diaphragm at dose 6 mg/kg administered perorally; assay type: functional; settings: route oral; method in brief: as §2
Rattus norvegicus [27] = assay: In vivo inhibition of polyol accumulation in galactosemic rat diaphragm at dose 96 mg/kg administered perorally; assay type: functional; settings: route oral; method in brief: as §2
Rattus norvegicus [28] = assay: In vivo inhibition of polyol accumulation in galactosemic rat nerve at dose 112 mg/kg administered perorally; assay type: functional; settings: route oral; method in brief: as §2
Rattus norvegicus [29] = assay: In vivo inhibition of polyol accumulation in galactosemic rat diaphragm at dose 112 mg/kg administered perorally; assay type: functional; settings: route oral; method in brief: as §2

Row | Structure (SMILES) | inhibition [1] [%] | inhibition [2] [%] | inhibition [5] [%] | other results
1 | CSc1nc(C(C)(C)C)nc(OCC(=O)O)c1C(N)=O | 10 | 81 | 42 | 
2 | COC(=O)c1c(SC)nc(C2CCCCC2)n(CC(=O)O)c1=O |  | 5 | 1 | 
3 | CSc1nc(C2CCCCC2)n(CC(=O)O)c(=O)c1S(=O)(=O)c1ccccc1 |  | 3 | 0 | 
4 | CSc1nc(C(C)C)nc(OCC(=O)O)c1C#N | 88 | 98 | 97 | Reduction (Rattus norvegicus [8]): 37%
5 | CC(C)Sc1nc(C(C)(C)C)nc(OCC(=O)O)c1C#N | 89 | 92 | 91 | Reduction (Rattus norvegicus [9]): 19%; Reduction (Rattus norvegicus [10]): 37%
6 | N#Cc1c(Cc2cccc3ccccc23)nc(-c2cccc3c(Br)cccc23)n(CC(=O)O)c1=O | 46 | 93 | 85 | Reduction (Rattus norvegicus [12]): 30%
7 | CC(C)(C)c1nc(OCC(=O)O)c(C#N)c(SCC2CCCCC2)n1 | 88 | 97 | 96 | Reduction (Rattus norvegicus [13]): 60%; Reduction (Rattus norvegicus [14]): 70%
8 | N#Cc1c(OCC(=O)O)nc(-c2cccc3ccccc23)nc1-c1ccccc1 | 53 | 79 | 76 | 
9 | CSc1nc(C)nc(OCC(=O)O)c1C#N | 55 | 90 | 84 | 
10 | CSc1nc(C(C)(C)C)nc(OCC(=O)O)c1C#N | 82 | 89 | 88 | Reduction (Rattus norvegicus [18]): 32%; Reduction (Rattus norvegicus [19]): 35%
11 | COc1ccc2c(C(=S)N(C)CC(=O)O)cccc2c1C(F)(F)F [TOLRESTAT] |  |  |  | Reduction (Rattus norvegicus [22]): 53%; ED50 (Rattus norvegicus [23]): 178 mg/kg; ED50 (Rattus norvegicus [24]): 8 mg/kg; ED50 (Rattus norvegicus [25]): 1.5 mg/kg; Reduction (Rattus norvegicus [26]): 90%
12 | CCCCCCSc1nc(C(C)(C)C)nc(OCC(=O)O)c1C#N |  |  |  | Reduction (Rattus norvegicus [28]): 43%; Reduction (Rattus norvegicus [29]): 60%
13 | COC(=O)c1c(OCC(=O)O)nc(C(C)(C)C)nc1SC |  | 13 | 2 | 
14 | CSc1nc(CC(C)(C)C)nc(OCC(=O)O)c1C#N | 85 | 95 | 96 | 

Second part, led by results:

Row | inhibition [1] [%] | inhibition [2] [%] | inhibition [5] [%] | Structure (SMILES) | other results
15 | 93 | 98 | 93 | CC(C)(C)c1nc(OCC(=O)O)c(C#N)c(SCc2ccc(Br)cc2F)n1 | Reduction (Rattus norvegicus [3]): 47%; Reduction (Rattus norvegicus [4]): 28%
16 | 92 | 96 |  | N#Cc1c(SCc2ccc(Br)cc2F)nc(C2CCCCC2)n(CC(=O)O)c1=O | Reduction (Rattus norvegicus [6]): 15%; Reduction (Rattus norvegicus [7]): 50%
17 | 46 | 93 | 85 | Cc1nc(-c2cccc3ccccc23)nc(OCC(=O)O)c1C#N | 
18 | 94 | 96 | 98 | CC(C)c1nc(SCc2ccccc2)c(C#N)c(=O)n1CC(=O)O | Reduction (Rattus norvegicus [11]): 38%
19 | 29 | 84 | 68 | N#Cc1c(-c2ccccc2)nc(-c2cccc3ccccc23)n(CC(=O)O)c1=O | 
20 | 89 | 98 |  | CSc1nc(C2CCCCC2)n(CC(=O)O)c(=O)c1C#N | Reduction (Rattus norvegicus [15]): 42%; Reduction (Rattus norvegicus [16]): 47%
21 | 30 | 88 | 90 | Cc1nc(NCc2cccnc2)c(C#N)c(=O)n1CC(=O)O | 
22 | 95 | 95 | 95 | CC(C)(C)c1nc(OCC(=O)O)c(C#N)c(SCc2ccc(Br)cc2)n1 | Reduction (Rattus norvegicus [17]): 58%
23 | 64 | 92 | 89 | Cc1nc(N2CCN(Cc3ccccc3)CC2)c(C#N)c(=O)n1CC(=O)O | 
24 | 82 | 86 | 85 | CC(C)(C)c1nc(OCC(=O)O)c(C#N)c(SCc2ccccc2)n1 | Reduction (Rattus norvegicus [20]): 67%; Reduction (Rattus norvegicus [21]): 46%
25 | 75 | 92 | 87 | CSc1nc(-c2ccccc2)nc(OCC(=O)O)c1C#N | Reduction (Rattus norvegicus [27]): 55%
26 | 79 | 92 | 88 | Cc1nc(-c2ccccc2)nc(OCC(=O)O)c1C#N | 
27 | 81 | 90 | 88 | Cc1nc(N2CCC(Cc3ccccc3)CC2)c(C#N)c(=O)n1CC(=O)O | 
28 | 22 | 82 | 71 | N#Cc1c(-c2ccccc2)nc(-c2cccc3c(Br)cccc23)n(CC(=O)O)c1=O | 
29 | 91 | 96 | 97 | CC(C)Sc1nc(C(C)C)n(CC(=O)O)c(=O)c1C#N | 
30 | 94 | 96 | 96 | CSc1nc(C(C)C)n(CC(=O)O)c(=O)c1C#N | 
31 | 72 | 93 | 91 | Cc1nc(NCC2CCCCC2)c(C#N)c(=O)n1CC(=O)O | 
32 | 74 | 86 | 84 | CSc1nc(C)n(CC(=O)O)c(=O)c1C#N | 
33 |  | 53 | 18 | Cc1nc(NCc2cccnc2)cc(=O)n1CC(=O)O | 
34 | 76 | 96 | 90 | Cc1nc(NCc2ccccc2)c(C#N)c(=O)n1CC(=O)O | 
